Source: ChEMBL document CHEMBL1155847, “Novel indoline-based acyl-CoA:cholesterol acyltransferase inhibitor with antiperoxidative activity: improvement of physicochemical properties and biological activities by introduction of carboxylic acid” (J Med Chem, 2008)
≈ marks a conversion by molar mass, not a printed value.

What was measured:
[1] = target: T1, Sterol O-acyltransferase 1 (Homo sapiens, UniProt P35610); assay: Inhibition of ACAT-mediated esterified cholesterol accumulation in human THP1 cells exposed to acetyl-LDL during differentiation assessed as effect on foam cell formation; format: cell-based, THP-1
T1 sequence (P35610 whole entry): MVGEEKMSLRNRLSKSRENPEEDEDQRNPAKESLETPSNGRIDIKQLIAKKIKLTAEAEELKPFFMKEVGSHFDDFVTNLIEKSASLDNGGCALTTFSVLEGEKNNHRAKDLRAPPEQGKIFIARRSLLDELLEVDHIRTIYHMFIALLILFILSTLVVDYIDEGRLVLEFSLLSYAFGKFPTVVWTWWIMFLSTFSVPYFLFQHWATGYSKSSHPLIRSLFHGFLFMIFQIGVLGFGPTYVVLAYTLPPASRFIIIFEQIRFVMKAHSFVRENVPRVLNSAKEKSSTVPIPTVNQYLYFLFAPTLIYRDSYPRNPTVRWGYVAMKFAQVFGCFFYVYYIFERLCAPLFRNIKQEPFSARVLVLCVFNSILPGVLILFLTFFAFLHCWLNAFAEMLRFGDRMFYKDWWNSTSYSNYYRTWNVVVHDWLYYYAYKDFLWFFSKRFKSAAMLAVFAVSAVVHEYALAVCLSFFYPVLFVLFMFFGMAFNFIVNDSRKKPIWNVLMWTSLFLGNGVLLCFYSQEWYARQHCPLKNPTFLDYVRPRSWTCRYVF

[2] = target: T2, Acyl-CoA:cholesterol acyltransferase (Oryctolagus cuniculus, UniProt Q95214); assay: Inhibition of normocholesterolemic rabbit liver ACAT
T2 sequence (Q95214 whole entry): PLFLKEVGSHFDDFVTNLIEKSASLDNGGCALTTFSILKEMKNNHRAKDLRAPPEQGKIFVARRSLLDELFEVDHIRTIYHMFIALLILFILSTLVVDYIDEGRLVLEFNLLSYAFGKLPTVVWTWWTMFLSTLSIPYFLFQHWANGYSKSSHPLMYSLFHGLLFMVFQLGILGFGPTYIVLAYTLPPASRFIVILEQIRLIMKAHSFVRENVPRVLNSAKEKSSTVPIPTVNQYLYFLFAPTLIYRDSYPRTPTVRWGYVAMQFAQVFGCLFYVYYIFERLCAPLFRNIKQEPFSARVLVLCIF
How it was run: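 Liver from normocholesterolemic male Japanese White rabbits homogenized in sucrose/phosphate/EDTA/dithioerythritol buffer pH 7.4. Microsomes collected by 12000g then 105000g spins. Then 30 nmol [1-¹⁴C]oleoyl-CoA added, 20 min at 37 °C. Cholesteryl ester extracted and separated by TLC.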

[3] = tested on: Brain; assay: Antiperoxidative activity in Sprague-Dawley rat brain assessed as inhibition of malonaldehyde level; format: functional, tissue-based
How it was run: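 Cerebral cortex from male SD rats (6 weeks) homogenized in ice-cold 50 mM PBS pH 7.4, spun 1300g. Supernatant incubated 37 °C, 30 min with vehicle or compound. Stopped with 20% TCA; thiobarbituric acid reaction at 100 °C, 15 min; MDA read at 532 nm, less pre-assay MDA. Duplicate assay, n = 2.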

[4] = AUC in Sprague-Dawley rat at 10 mg/kg, po; format: ADME, organism-based; set-up: dose 10 mg/kg, route oral; details: plasma
How it was run: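 Male SD rats, 6-7 weeks, fasted overnight, n = 3; single oral 10 mg/kg dose suspended in 5% arabic gum. Jugular-vein heparinized blood at 0.5, 1, 3, 5, 8, 24 h; plasma free-form compound by HPLC. AUC taken over 24 h.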

[5] = Distribution coefficient, log D at pH 7.0; format: physicochemical; details: octanol/water
How it was run: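 5 mg of compound in 5 mL octanol shaken 30 min at room temperature with 5 mL 1/15 M potassium phosphate buffer pH 7.0, then centrifuged. Both phases quantified by HPLC. log D taken as log of the octanol/buffer concentration ratio.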

[6] = Solubility in water at pH 7.0; format: physicochemical
How it was run: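 6 mg of compound shaken 30 min at room temperature in 3 mL 1/15 M potassium phosphate buffer pH 7.0, centrifuged and filtered (0.45 µm). Filtrate concentration by HPLC.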

IC50 [1] [µM] | IC50 [2] [µM] | IC50 [3] [µM] | AUC [4] [ng·h/mL] | logD [5] | solubility [6] [µg/mL] | SMILES
> 10 | 5.5 | 48.3 | 100 |  |  | Cc1cc(C)c(NC(=O)C(C)(C)C)c2c1CCN2CCCCCCCCCC(=O)O
> 10 | > 10 | 1.7 | 6600 | 3.7 | 66 (≈ 150 µM) | CCCCCCCCN1CCc2c(C)c(Cc3nnn[nH]3)c(C)c(NC(=O)C(C)(C)C)c21
 |  |  |  | 2.3 | 857 | CCCCCCCCN1CCc2c(C)c(CN)c(C)c(NC(=O)C(C)(C)C)c21.Cl.Cl
3.6 | 5 | 4.2 | 1700 |  |  | CCCCCCCCN1CC(CCC(=O)O)c2c(C)cc(C)c(NC(=O)C(C)(C)C)c21 (stereo not given)
> 10 | > 10 | 6.6 | 5000 |  |  | CCCCCCCCN1CCc2c(C)cc(C)c(NC(=O)C(C)(C)CCC(=O)O)c21
1.5 | 7.6 |  |  |  |  | CC(C)c1cc(C(C)C)c(CC(=O)NS(=O)(=O)Oc2c(C(C)C)cccc2C(C)C)c(C(C)C)c1 [AVASIMIBE]
 |  |  |  | 2.8 | 732 | Cc1cc(C)c(NC(=O)C(C)(C)C)c2c1CCN2CCCCCCCCCC(=O)O.Cl
 |  | 4.2 |  |  |  | CCCCCCCCN1CCc2c(C)c(CN)c(C)c(NC(=O)C(C)(C)C)c21
